Calls of active or inactive are those of the source. No cut-off for these calls is given here.
Experiments:
[1] = test system: MCF7; assay: Cytotoxicity against human MCF7 cells at 10^-6 M after 72 hrs by MTS assay; format: functional; settings: MCF7, 72 h, read-out: GI
[2] = test system: K562; assay: Cytotoxicity against human K562 cells at 10^-5 M after 72 hrs by MTS assay; format: functional; settings: K562, 72 h, read-out: GI
Method in brief: (§1)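 Cells grown in RPMI with 10% fetal calf serum, penicillin, streptomycin and fungizone under 5% CO₂. Plated in 96-well plates and dosed 24 h later with compound in DMSO (1% final DMSO; controls got DMSO alone). After 72 h, MTS was added for 3 h at 37 °C and A490 read. Inhibition = (1 − OD treated/OD control) × 100, in triplicate.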

[3] = test system: HCT-15; assay: Cytotoxicity against human HCT15 cells at 10^-5 M after 72 hrs by MTS assay; format: functional; settings: HCT-15, 72 h, read-out: GI; method in brief: as §1
[4] = test system: SK-OV-3; assay: Cytotoxicity against human SKOV3 cells at 10^-5 M after 72 hrs by MTS assay; format: functional; settings: SK-OV-3, 72 h, read-out: GI
Method in brief: (§2)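 Preliminary screen at 10^-5 and 10^-6 M. Cells were grown in RPMI with 10% fetal calf serum plus penicillin, streptomycin and fungizone under 5% CO₂, plated in 96-well plates, and dosed 24 h later from DMSO stocks (1% DMSO final, same in controls). After 72 h, MTS was added for 3 h at 37 °C and absorbance read at 490 nm. Inhibition was calculated as (1 − OD treated/OD control) × 100, in triplicate.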

[5] = test system: SF-268; assay: Cytotoxicity against human SF268 cells at 10^-5 M after 72 hrs by MTS assay; format: functional; settings: SF-268, 72 h, read-out: GI; method in brief: as §2
[6] = test system: OVCAR-8; assay: Cytotoxicity against human OVCAR8 cells at 10^-6 M after 72 hrs by MTS assay; format: functional; settings: OVCAR-8, 72 h, read-out: GI; method in brief: as §2
[7] = test system: HCT-116; assay: Cytotoxicity against human HCT116 cells at 10^-5 M after 72 hrs by MTS assay; format: functional; settings: HCT-116, 72 h, read-out: GI; method in brief: as §1
[8] = test system: HL-60; assay: Cytotoxicity against human HL60 cells at 10^-6 M after 72 hrs by MTS assay; format: functional; settings: HL-60, 72 h, read-out: GI; method in brief: as §1
[9] = test system: SK-OV-3; assay: Antiproliferative activity against human SKOV3 cells after 72 hrs by MTS assay; format: functional, cell-based; settings: SK-OV-3, 72 h
Method in brief: (§3)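 Cell lines grown in RPMI with 10% fetal calf serum plus penicillin, streptomycin and fungizone under 5% CO2. Compounds in DMSO (1% final; controls got DMSO alone) were added 24 h after plating. After 72 h exposure, MTS was added for 3 h at 37 °C and A490 read. Inhibition = (1 − OD treated/OD control)×100, in triplicate. IC50s came from separate duplicate dose-response experiments.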

[10] = test system: PC-3; assay: Antiproliferative activity against human PC3 cells after 72 hrs by MTS assay; format: functional, cell-based; settings: PC-3, 72 h; method in brief: as §3
[11] = test system: OVCAR-8; assay: Cytotoxicity against human OVCAR8 cells at 10^-5 M after 72 hrs by MTS assay; format: functional; settings: OVCAR-8, 72 h, read-out: GI; method in brief: as §2
[12] = species: Ovis aries; assay: Inhibition of sheep brain tubulin polymerization at 10 uM
Method in brief: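 Microtubule protein from sheep brain, purified by two assembly/disassembly cycles (37 °C/0 °C), in 100 mM MES pH 6.6, 1 mM EGTA, 0.5 mM MgCl₂. Compounds in DMSO were tested at a single concentration, with incubation at 37 °C for 10 min and then 0 °C for 5 min before measuring assembly rate, following a modified Guénard protocol.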

[13] = test system: K562; assay: Antiproliferative activity against human K562 cells after 72 hrs by MTS assay; format: functional, cell-based; settings: K562, 72 h; method in brief: as §3
[14] = test system: A549; assay: Cytotoxicity against human A549 cells at 10^-6 M after 72 hrs by MTS assay; format: functional; settings: A549, 72 h, read-out: GI; method in brief: as §1
[15] = test system: HCT-116; assay: Cytotoxicity against human HCT116 cells at 10^-6 M after 72 hrs by MTS assay; format: functional; settings: HCT-116, 72 h, read-out: GI; method in brief: as §1
[16] = Cytotoxicity against human HL60R cells at 10^-6 M after 72 hrs by MTS assay; format: functional; settings: read-out: GI; method in brief: as §1
[17] = test system: PC-3; assay: Cytotoxicity against human PC3 cells at 10^-5 M after 72 hrs by MTS assay; format: functional; settings: PC-3, 72 h, read-out: GI; method in brief: as §2
[18] = Cytotoxicity against human MDA231 cells at 10^-6 M after 72 hrs by MTS assay; format: functional; settings: MDA-MB-231, 72 h, read-out: GI; method in brief: as §2
[19] = Cytotoxicity against human HL60R cells at 10^-5 M after 72 hrs by MTS assay; format: functional, HL-60; settings: read-out: GI; method in brief: as §1
[20] = test system: MIA PaCa-2; assay: Cytotoxicity against human MIAPaCa2 cells at 10^-5 M after 72 hrs by MTS assay; format: functional; settings: MIA PaCa-2, 72 h, read-out: GI
[21] = test system: SK-OV-3; assay: Cytotoxicity against human SKOV3 cells at 10^-6 M after 72 hrs by MTS assay; format: functional; settings: SK-OV-3, 72 h, read-out: GI; method in brief: as §2
[22] = Antiproliferative activity against human HL60R cells after 72 hrs by MTS assay; format: functional, cell-based
[23] = test system: OVCAR-8; assay: Antiproliferative activity against human OVCAR8 cells after 72 hrs by MTS assay; format: functional, cell-based; settings: OVCAR-8, 72 h; method in brief: as §3
[24] = test system: K562; assay: Cytotoxicity against human K562 cells at 10^-6 M after 72 hrs by MTS assay; format: functional; settings: K562, 72 h, read-out: GI; method in brief: as §1
[25] = test system: PC-3; assay: Cytotoxicity against human PC3 cells at 10^-6 M after 72 hrs by MTS assay; format: functional; settings: PC-3, 72 h, read-out: GI; method in brief: as §2
[26] = test system: SF-268; assay: Antiproliferative activity against human SF268 cells after 72 hrs by MTS assay; format: functional, cell-based; settings: SF-268, 72 h; method in brief: as §3
[27] = test system: A549; assay: Cytotoxicity against human A549 cells at 10^-5 M after 72 hrs by MTS assay; format: functional; settings: A549, 72 h, read-out: GI; method in brief: as §1
[28] = test system: HCT-15; assay: Cytotoxicity against human HCT15 cells at 10^-6 M after 72 hrs by MTS assay; format: functional; settings: HCT-15, 72 h, read-out: GI; method in brief: as §1
[29] = test system: HL-60; assay: Antiproliferative activity against human HL60 cells after 72 hrs by MTS assay; format: functional, cell-based; settings: HL-60, 72 h; method in brief: as §3
[30] = test system: HT-29; assay: Cytotoxicity against human HT-29 cells at 10^-5 M after 72 hrs by MTS assay; format: functional; settings: HT-29, 72 h, read-out: GI; method in brief: as §1
[31] = test system: SF-268; assay: Cytotoxicity against human SF268 cells at 10^-6 M after 72 hrs by MTS assay; format: functional; settings: SF-268, 72 h, read-out: GI; method in brief: as §2
[32] = Cytotoxicity against human MDA231 cells at 10^-5 M after 72 hrs by MTS assay; format: functional; settings: MDA-MB-231, 72 h, read-out: GI; method in brief: as §2
[33] = test system: HL-60; assay: Cytotoxicity against human HL60 cells at 10^-5 M after 72 hrs by MTS assay; format: functional; settings: HL-60, 72 h, read-out: GI; method in brief: as §1
[34] = test system: HT-29; assay: Cytotoxicity against human HT-29 cells at 10^-6 M after 72 hrs by MTS assay; format: functional; settings: HT-29, 72 h, read-out: GI; method in brief: as §1
[35] = Antiproliferative activity against human MDA231 cells after 72 hrs by MTS assay; format: functional, cell-based; settings: MDA-MB-231, 72 h; method in brief: as §3
[36] = test system: MCF7; assay: Cytotoxicity against human MCF7 cells at 10^-5 M after 72 hrs by MTS assay; format: functional; settings: MCF7, 72 h, read-out: GI
[37] = test system: HCT-15; assay: Antiproliferative activity against human HCT15 cells after 72 hrs by MTS assay; format: functional, cell-based; settings: HCT-15, 72 h; method in brief: as §3
[38] = test system: MIA PaCa-2; assay: Cytotoxicity against human MIAPaCa2 cells at 10^-6 M after 72 hrs by MTS assay; format: functional; settings: MIA PaCa-2, 72 h, read-out: GI

| tubulin polymerization inhibition call (active/not active) [12] | SMILES | inhibition of growth at 1 µM [1] | inhibition of growth at 10 µM [2] | inhibition of growth at 10 µM [3] | inhibition of growth at 10 µM [4] | inhibition of growth at 10 µM [5] | inhibition of growth at 1 µM [6] | inhibition of growth at 10 µM [7] | inhibition of growth at 1 µM [8] | inhibition of growth at 10 µM [11] | inhibition of growth at 1 µM [14] | inhibition of growth at 1 µM [15] | inhibition of growth at 1 µM [16] | inhibition of growth at 10 µM [17] | inhibition of growth at 1 µM [18] | inhibition of growth at 10 µM [19] | inhibition of growth at 10 µM [20] | inhibition of growth at 1 µM [21] | inhibition of growth at 1 µM [24] | inhibition of growth at 1 µM [25] | other results |
| --- | --- | --- | --- | --- | --- | --- | --- | --- | --- | --- | --- | --- | --- | --- | --- | --- | --- | --- | --- | --- | --- |
| inactive | COc1cc(C(=C(CO)CO)c2ccc3ccccc3c2)cc(OC)c1OC | 8% | 83% | 82% | 64% | 85% | 0% | 68% | 17% | 67% | 3% | 0% | 11% | 75% | 5% | 89% | 54% | 5% | 24% | 10% | IC50 [9]: 6840 nM; IC50 [10]: 760 nM; IC50 [13]: 170 nM; IC50 [22]: 1680 nM; IC50 [23]: 4470 nM; IC50 [26]: 1250 nM; inhibition of growth at 10 µM [27]: 67%; inhibition of growth at 1 µM [28]: 19%; IC50 [29]: 780 nM; inhibition of growth at 10 µM [30]: 71%; inhibition of growth at 1 µM [31]: 14%; inhibition of growth at 10 µM [32]: 88%; inhibition of growth at 10 µM [33]: 75%; inhibition of growth at 1 µM [34]: 0%; IC50 [35]: 810 nM; inhibition of growth at 10 µM [36]: 51%; IC50 [37]: 390 nM; inhibition of growth at 1 µM [38]: 0% |
| inactive | COc1cc(C(=C(COC(C)=O)COC(C)=O)c2ccc3c(c2)OCO3)cc(OC)c1OC | 0% | 26% | 22% | 7% | 20% | 0% | 0% | 17% | 0% | 0% | 0% | 9% | 13% | 0% | 24% | 0% | 3% | 5% | 3% | inhibition of growth at 10 µM [27]: 12%; inhibition of growth at 1 µM [28]: 9%; inhibition of growth at 10 µM [30]: 0%; inhibition of growth at 1 µM [31]: 24%; inhibition of growth at 10 µM [32]: 17%; inhibition of growth at 10 µM [33]: 30%; inhibition of growth at 1 µM [34]: 0%; inhibition of growth at 10 µM [36]: 11%; inhibition of growth at 1 µM [38]: 0% |
| inactive | COc1cc(C(=C(COC(C)=O)COC(C)=O)c2ccc3ccccc3c2)cc(OC)c1OC | 10% | 83% | 65% | 46% | 81% | 0% | 20% | 11% | 6% | 3% | 0% | 19% | 62% | 0% | 41% | 15% | 12% | 12% | 18% | inhibition of growth at 10 µM [27]: 45%; inhibition of growth at 1 µM [28]: 8%; inhibition of growth at 10 µM [30]: 22%; inhibition of growth at 1 µM [31]: 17%; inhibition of growth at 10 µM [32]: 74%; inhibition of growth at 10 µM [33]: 82%; inhibition of growth at 1 µM [34]: 0%; inhibition of growth at 10 µM [36]: 17%; inhibition of growth at 1 µM [38]: 4% |
